Screens from PubChem.
In the library only some 3% were active in any assay of this set; here they are far more common.
CaV13 ICDI inh: Primary screen for inhibitors of IQ motif and Ca2+-dependent inactivation inhibitor domain binding in CACNA1D, Förster resonance energy transfer in living cells, … | HEK cells, CFP/YFP FRET ICDI-IQ, plate reader, 10 min; percent FRET-ratio fall versus neutral wells | inhibition, % at 12.3 µM | hit rate 0.098% among 340,000;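 active = mean replicate inhibition of at least 30% and at least 1% of replicates passing that level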;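 note: 0% = median of the neutral control wells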
PvdQ acylase: P. aeruginosa PvdQ acylase inhibition; AID 488965; hit rate 0.063% among 340,000; purified PvdQ acylase, fluorescence plate reader; inhibition, % at 10 µM; in the data active = inhibition above about 30%, passing the limit was not always enough;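 note: 0% = vehicle neutral wells and 100% = reference inhibitor wells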
T cruzi inh: T. cruzi replication inhibition. hit rate 1.4% among 300,000. AID 1885. inhibition, % (concentration not given with the values). T. cruzi beta-gal in NIH3T3, luminescence, 90 h;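 active = mean inhibition across valid replicates above about 55%, limit read from the data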;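 note: signal also drops with host cell toxicity which is not excluded here; 0% = plate median of DMSO wells and 100% = zero luminescence signal; higher percent means less beta-gal luminescence so fewer parasites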
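assay system = mouse NIH/3T3 fibroblasts infected with β-gal-expressing T. cruzi Tulahuen C4 | input = 5,000 NIH/3T3 host cells per well | buffer or medium = DMEM plus 2% FBS | timing = 3 h host attachment, then at least 90 h co-culture | measured by = GalScreen luminescence, 60 min | evaluation = luminescence reflecting intracellular parasite burden, expressed as percent inhibition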
Glyco luc inh: N-linked glycosylation inhibition; reporter increase, % at 12.5 µM; hit rate 0.23% among 360,000; D54 ERlucT glycosylation luciferase reporter, 24 h; percent of 100 nM tunicamycin response;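 active = mean luciferase reporter signal, scaled so untreated is 0 and the glycosylation-blocking control 100, at or above a set limit in every replicate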;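 note: luciferase carries N-glycosylation sites so blocking glycosylation raises the light; 0% = median of neutral control wells and 100% = median of 100 nM tunicamycin wells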
HSF1 activator: increases HSF-1 driven luciferase reporter signal. NIH3T3-HGL HSF-1 luciferase reporter, MG132, 8 h; 100% = twice DMSO control signal. hit rate 1.7% among 300,000. AID 504408. activation, % at 9 µM;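 active = mean replicate activation of at least 50% with a set share of replicates each reaching 50%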;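 note: 0% = median of the neutral control wells and 100% = twice that signal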
PfHsp90 yeast 2: growth inhibition of yeast expressing Plasmodium Hsp90; S. cerevisiae expressing PfHsp90, BacTiter-Glo ATP, 48 h; yeast lacking PDR1 and PDR3 efflux regulators; hit rate 0.32% among 310,000; inhibition, % at 9.4 µM; AID 504621;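 active = every replicate shows inhibition above about 80%, whatever the replicate mean, limit read from the data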;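 note: 0% = DMSO neutral controls and 100% = 20 µM radicicol positive controls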
Numbers without * were called inactive.

For CCCCCCCCN1C(=O)[C@@H](CC(=O)N2CCOCC2)C[C@@]2(C(=O)OC)C1=C[C@H](C(C)(C)C)O[C@@H]2C the results were CaV13 ICDI inh -8.7.
Screening CN(C)CCCN(C(=O)c1ccco1)c1nc2c(F)cc(F)cc2s1 returned CaV13 ICDI inh 8.1, PvdQ acylase -15.6, T cruzi inh 57.1*, Glyco luc inh 9.1, HSF1 activator 46.5 and PfHsp90 yeast 2 -2.0.
CCNC(=S)N1CCN(S(=O)(=O)c2cccc(C(F)(F)F)c2)CC1 was read as CaV13 ICDI inh -5.7, PvdQ acylase -8.3, T cruzi inh 0.7, Glyco luc inh -0.5, HSF1 activator 72.2* and PfHsp90 yeast 2 20.6.
Screening O=C(N/N=C/c1ccc([N+](=O)[O-])o1)C(O)c1ccccc1 (centres undefined) returned CaV13 ICDI inh -12.7, PvdQ acylase 1.9, T cruzi inh 75.8*, Glyco luc inh 17.6, HSF1 activator 13.0 and PfHsp90 yeast 2 -6.4.
For NC(N)=N/N=C/c1ccccc1 the results were CaV13 ICDI inh -5.8, PvdQ acylase -1.6, T cruzi inh 62.3*, Glyco luc inh 0.2, HSF1 activator -1.7 and PfHsp90 yeast 2 10.4.
`CC(C)n1c(SCC(=O)NC2CCCCC2)nnc1-c1ccco1` gave CaV13 ICDI inh -3.5, PvdQ acylase -9.8, T cruzi inh -6.5, Glyco luc inh -0.3, HSF1 activator 67.2* and PfHsp90 yeast 2 21.0.
Screening COc1ccc(OC)c(/C=N/NC(=O)c2[nH]ncc2Br)c1 returned CaV13 ICDI inh -20.0, T cruzi inh -14.0, Glyco luc inh 2.6 and HSF1 activator 16.6.
Screening O=C(NCCCN1CCCC1)C1CCN(C(=O)c2cc3sccc3n2Cc2ccc(F)cc2)CC1 returned PvdQ acylase -9.8, T cruzi inh 55.1*, Glyco luc inh -5.6, HSF1 activator 14.9 and PfHsp90 yeast 2 13.0.
Screening Cn1c(=O)[nH]c(=O)c2c1nc(N/N=C/c1cccnc1)n2Cc1ccc(Cl)cc1 returned CaV13 ICDI inh 4.8, T cruzi inh 16.7, Glyco luc inh 53.2* and HSF1 activator 22.4.
Screening NC(=O)CC(NC(=O)Cc1ccc(Cl)cc1)c1ccc(NC2CCCCC2)c([N+](=O)[O-])c1 (centres undefined) returned CaV13 ICDI inh -11.7, PvdQ acylase -19.9, T cruzi inh -15.7, Glyco luc inh 45.3*, HSF1 activator -7.2 and PfHsp90 yeast 2 7.2.
`CCN1CCN(CCOc2ccc(Cl)cc2)CC1` gave CaV13 ICDI inh -3.7, PvdQ acylase 2.2, T cruzi inh 66.9*, Glyco luc inh 0.9, HSF1 activator -9.6 and PfHsp90 yeast 2 9.2.
NS(=O)(=O)c1ccc(CCNC(=O)COC(=O)CCc2c[nH]c3ccccc23)cc1 was read as CaV13 ICDI inh -5.2, PvdQ acylase 6.0, Glyco luc inh 0.2 and PfHsp90 yeast 2 9.8.
CCOC(=O)[C@]12CCCC=C1N(Cc1ccc3c(c1)OCO3)C(=O)[C@H](CC(=O)NCCCN1CCCC1=O)C2 was read as CaV13 ICDI inh -3.3.
Screening CC1CCN(CCCOc2ccc(Cl)cc2Br)CC1 returned CaV13 ICDI inh -1.8, PvdQ acylase -14.3, T cruzi inh 16.2, Glyco luc inh -1.8 and HSF1 activator -2.9.
`COc1ccc([C@H]2CN(CCc3ccccc3)C(=O)[C@@H]2CC(=O)Nc2ccccc2)cc1` gave CaV13 ICDI inh -4.1 and Glyco luc inh 1.4.
Screening COc1cc(C(=O)NCCSc2ccc(Cl)cc2)cc(OC)c1OC returned CaV13 ICDI inh -4.0, PvdQ acylase -11.5, T cruzi inh -2.3, Glyco luc inh 1.6, HSF1 activator 7.1 and PfHsp90 yeast 2 -0.8.
`CC1(C(=O)NS(=O)(=O)c2cccc(C#N)c2)CCN1C(=O)CCC1CCCC1` (centres undefined) gave CaV13 ICDI inh -4.6 and Glyco luc inh 0.1.
For Cc1[nH]c(N=Nc2ccccc2)nc1N=Nc1ccccc1 the results were CaV13 ICDI inh -4.4, PvdQ acylase -4.5, T cruzi inh 64.7*, Glyco luc inh -2.4, HSF1 activator 30.2 and PfHsp90 yeast 2 103.9*.
`Cc1ccnc(N/C=C/C(=O)c2ccc(Br)cc2)c1` gave CaV13 ICDI inh -4.9, PvdQ acylase 6.7, T cruzi inh 3.6, Glyco luc inh -15.0, HSF1 activator inconclusive and PfHsp90 yeast 2 -21.0.
Screening CC(=O)N(/N=C/c1ccc([N+](=O)[O-])o1)c1nc2ccccc2c(=O)n1-c1ccccc1 returned CaV13 ICDI inh -2.2, PvdQ acylase -4.2, T cruzi inh 36.3, Glyco luc inh 1.9, HSF1 activator 5.2 and PfHsp90 yeast 2 -26.5.
Screening O=C(CSc1nc(Nc2ccccc2)nc(N2CCOCC2)n1)Nc1ccc([N+](=O)[O-])cc1 returned CaV13 ICDI inh -7.6, PvdQ acylase 1.4, T cruzi inh 56.5*, Glyco luc inh -10.0, HSF1 activator 18.9 and PfHsp90 yeast 2 -0.3.
`O=C(Nc1ccccc1N1CCOCC1)c1ccc([N+](=O)[O-])s1` gave CaV13 ICDI inh -15.3, PvdQ acylase 3.6, Glyco luc inh -2.9 and PfHsp90 yeast 2 103.4*.
CCCn1c(=N)c(C(=O)NCc2ccc3c(c2)OCO3)cc2c(=O)n3cccc(C)c3nc21 was read as CaV13 ICDI inh -6.0, PvdQ acylase -5.8, T cruzi inh 64.4*, Glyco luc inh 6.3, HSF1 activator 0.7 and PfHsp90 yeast 2 -17.2.
For COc1ccc(-n2nc3c(N4CCC(C(=O)N5CCCCCC5)CC4)nnc(C)c3c2C)cc1 the results were CaV13 ICDI inh -4.3, PvdQ acylase 10.9, T cruzi inh 59.3*, Glyco luc inh 4.9, HSF1 activator 7.2 and PfHsp90 yeast 2 -4.5.
For CC(C)(C)OC(=O)N[C@@H](Cc1ccccc1)c1nnc(SCC(=O)c2ccc(Cl)cc2)o1 the results were CaV13 ICDI inh -7.6, PvdQ acylase -9.1, T cruzi inh -2.5, Glyco luc inh 0.2, HSF1 activator 55.0* and PfHsp90 yeast 2 5.6.
Screening O=S1(=O)CCSC[C@@H](CN2CCCC2)N1 returned CaV13 ICDI inh -3.6.
Screening CN1C/C(=C\c2ccc(N3CCOCC3)cc2)C(=O)/C(=C/c2ccc(N3CCOCC3)cc2)C1 returned CaV13 ICDI inh -18.1, PvdQ acylase 3.8, T cruzi inh -18.0, Glyco luc inh inconclusive, HSF1 activator 132.8* and PfHsp90 yeast 2 11.5.
For CC1SCC(=O)N(CC(=O)Nc2ccc3c(c2)OCO3)C1=O (centres undefined) the results were CaV13 ICDI inh -2.6, PvdQ acylase -4.5, T cruzi inh -15.9, Glyco luc inh 0.5, HSF1 activator 10.8 and PfHsp90 yeast 2 18.1.
